We go through 5 compounds from ChEMBL document CHEMBL3271965, “Synthesis and anti-DNA -virus activity of the 5'-monophosphate and the cyclic 3',5'-monophosphate of 9-(beta-D-xylofuranosyl) guanine” (J Med Chem, 1976).

One series concerns Vaccinia virus. The series can be described thus: Antiviral activity against Vaccinia virus infected in human KB cells assessed as virus-induced cytopathic effect after 72 hrs. It counts as functional, organism-based. The settings on record: Orthopoxvirus vaccinia. In general terms: Cytopathic effects are the visible damage that an infection or toxin causes in cultured cells.

Series [1] deals with Human alphaherpesvirus 1. The series can be described thus: Antiviral activity against Herpesvirus 1 123 infected in Swiss mouse assessed as increase in survival at 52 mg/kg/day, ip. The format is functional, organism-based. The gist of the method:
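Encephalitis induced in 18-20-g Swiss mice by intracerebral LD₇₅ of herpes virus type 1 strain 123. Drug given intraperitoneally b.i.d. ×9 starting 4 h post-inoculation at 104, 52 or 26 mg/kg/day, with saline controls. Survivors/total compared by Fisher's exact test; survival time compared by t test.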

Another series concerns Human alphaherpesvirus 2. As to the kind of experiment: Antiviral activity against Herpesvirus 2 infected in human KB cells assessed as virus-induced cytopathic effect after 72 hrs. The format is functional, organism-based. The gist of the method:
(§1)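 KB (human nasopharyngeal carcinoma) monolayers, 18-24 h old, infected with 320 CCID₅₀ of herpes virus type 1 or type 2. Compound added within 15 min at half-log dilutions from 1000 to 1 μg/ml. Incubated 72 h at 37°. CPE scored microscopically 0-4. Virus rating is the summed (virus control − treated) CPE differences across drug levels, halved at levels showing partial toxicity.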

For series [2], the system named is Human alphaherpesvirus 1. The series can be described thus: Antiviral activity against Herpesvirus 1 123 infected in Swiss mouse assessed as increase in survival time at 26 mg/kg/day, ip relative to control. The format is functional, organism-based. The gist of the method: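 Dosed intraperitoneally b.i.d. for 9 days, starting 4 h after virus inoculation. Infected animals were compared with saline controls. Survival time was assessed by t test.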

Series [3] in a line: Cytotoxicity against human KB cells after 72 hrs. It counts as cell-based.
The next series relates to Mus musculus. As to the kind of experiment: Toxicity in Swiss mouse assessed as weight loss at 52 mg/kg/day, ip. The format is organism-based. Also noted: route intraperitoneal. The following applies: in vivo. The gist of the method:
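Uninfected toxicity-control Swiss mice (18-20 g) dosed intraperitoneally b.i.d. ×9 at 104 or 52 mg/kg/day, in parallel with the infected groups. Body weight and survivors/total recorded.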

Series [4] has as its system Human alphaherpesvirus 1. As to the kind of experiment: Antiviral activity against Herpesvirus 1 123 infected in Swiss mouse assessed as increase in survival at 0.31 to 1.25 mg/kg, ic administered as single dose 6 hrs post infection relative to control. It counts as functional, organism-based. The gist of the method:
(§2)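 18-20-g Swiss mice inoculated intracerebrally with an LD₇₅ of herpes virus type 1 strain 123 to induce encephalitis. One intracerebral drug treatment given 6 h after virus inoculation. Survivors counted against untreated infected controls.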

Series [5] has as its system Human alphaherpesvirus 1. The series can be described thus: Antiviral activity against Herpesvirus 1 123 infected in Swiss mouse assessed as increase in survival at MTD, ic administered as single dose 6 hrs post infection relative to control. The format is functional, organism-based. The gist of the method:
as §2

A short description of series [6]: Therapeutic index, ratio of MTD for Swiss mouse to MID for Herpesvirus 1 123 infected in Swiss mouse. The following applies: read-out: TI. The gist of the method: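 Therapeutic index = maximum tolerated dose / minimum inhibitory dose, based on survivors/total among treated infected mice. The ic regimen was a single MTD dose at 6 h post-inoculation. The ip regimen was b.i.d. ×9 from 4 h. Uninfected toxicity controls were run alongside.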

Series [7] has as its system Human alphaherpesvirus 1. As to the kind of experiment: Antiviral activity against Herpesvirus 1 infected in human KB cells assessed as virus-induced cytopathic effect after 72 hrs. It counts as functional. The following applies: Human alphaherpesvirus 1, 72 h. The gist of the method: as §1

≈ marks a conversion by molar mass, not a printed value. Calls of active or inactive are those of the source. The calls are words filed in the database; no cut-off is given here.

`Nc1nc2c(ncn2[C@@H]2O[C@@H]3COP(=O)(O)O[C@@H]3[C@H]2O)c(=O)[nH]1`: in the series with Vaccinia virus, the outcome was inactive. Further, the result in the series with Human alphaherpesvirus 1 [1], in the series on Human alphaherpesvirus 2, with Human alphaherpesvirus 1 [4] and in the series with Human alphaherpesvirus 1 [5] was Active. For the same compound, in the series with Human alphaherpesvirus 1 [2], the Survival result was “Active”. The same compound displayed an MCC at 72 h in [3] of 32 µg/mL. Further, the Activity entry in the series on Mus musculus was “Toxic”. In addition, in series [6], the selectivity ratio is at least 4. In the series on Human alphaherpesvirus 1 [7], the MIC is 32 µg/mL (≈ 92.7 µM).
The compound `Nc1nc2c(ncn2[C@@H]2O[C@H](CO)[C@H](O)[C@H]2O)c(=O)[nH]1` registered an MCC at 72 h in [3] of 10 µg/mL.
As to `Nc1nc(O)c2ncn([C@@H]3O[C@H](CO)[C@H](O)[C@H]3O)c2n1`, the result in the series on Vaccinia virus was inactive. Moreover, the result in the series with Human alphaherpesvirus 2 and in the series with Human alphaherpesvirus 1 [5] was Active. For the same compound, the MIC with Human alphaherpesvirus 1 [7] came to 10 µg/mL (≈ 35.3 µM).
As for `Nc1ncnc2c1ncn2[C@@H]1O[C@H](CO)[C@@H](O)[C@@H]1O` [VIDARABINE], the result in the series with Vaccinia virus, in the series with Human alphaherpesvirus 2 and in the series on Human alphaherpesvirus 1 [5] was Active. For the same compound, in series [3], the MCC at 72 h worked out at 3.2 µg/mL. Besides, the MIC in the series on Human alphaherpesvirus 1 [7] was 3.2 µg/mL (≈ 12 µM).
`Nc1nc(O)c2ncn([C@@H]3O[C@H](COP(=O)(O)O)[C@H](O)[C@H]3O)c2n1`: the outcome in the series on Vaccinia virus was inactive. In addition, the outcome with Human alphaherpesvirus 2 and with Human alphaherpesvirus 1 [5] was Active. Besides, the MCC at 72 h in [3] stood at 3.2 µg/mL. The MIC in the series on Human alphaherpesvirus 1 [7] is 10 µg/mL (≈ 27.5 µM).
